This is an account of results in ChEMBL document CHEMBL1139414, “Conformationally constrained analogues of diacylglycerol. 29. Cells sort diacylglycerol-lactone chemical zip codes to produce diverse and selective biological activities” (J Med Chem, 2008).

In the assay the target is Protein kinase C alpha type (Mus musculus, UniProt P20444). Description: Displacement of [3H]PDBu form mouse PKCalpha by scintillation counting. The gist of the method:
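Partially purified mouse PKCα; competition with [³H]PDBU. ID50 obtained by fitting a sigmoidal competition curve and converted to Ki = ID50/(1+L/Kd). Pure compounds tested at 6–7 concentrations; crude library compounds at a single 1 μM concentration. Triplicates per concentration, at least three experiments; mean ± SEM.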
In general terms: Displacement assays read how much labelled ligand stays bound in the presence of the test substance.

With `CC(C)(C)CC(=O)OCC1(CO)C/C(=C/c2ccc(C(F)(F)F)cc2)C(=O)O1` (racemic), the affinity corresponds to a Ki of 24.7 nM.

Take `CCCC(CCC)C(=O)OCC1(CO)C/C(=C\c2ccc(Cl)c(F)c2)C(=O)O1` (racemic; form 2): the affinity, expressed as Ki, was 21.5 nM. The Ki values of the last two compounds are within 1.5-fold of each other.

On to `CCCCC(/C=C1/CC(CO)(COC(=O)c2ccc(N(C)C)cc2)OC1=O)CC` (racemic; form 2), for which the affinity, expressed as Ki, was 134 nM.

Regarding `CCCC(CCC)C(=O)OCC1(CO)C/C(=C/c2ccc(-c3ccc(C(F)(F)F)cc3)cc2)C(=O)O1` (racemic), the affinity, expressed as Ki, was 40.6 nM.

Consider `CCCCCC/C=C1/CC(CO)(COC(=O)c2ccccc2)OC1=O` (racemic), for which the Ki (as a rule, the equilibrium dissociation constant of an inhibitor or competing ligand from its target) stood at 98.5 nM. Compared with the last compound, the Ki is about 2.4-fold higher.

Compound `CC(C)c1cc(C(C)C)c(C(=O)OCC2(CO)C/C(=C/c3ccccc3)C(=O)O2)c(C(C)C)c1` (racemic) returned a Ki of 160 nM.

`CC(C)C(=O)OCC1(CO)C/C(=C/c2ccc(F)cc2)C(=O)O1` (racemic) had a Ki of 273 nM.

`CCCC(CCC)C(=O)OCC1(CO)C/C(=C/c2ccc(Cl)cc2)C(=O)O1` (racemic): the Ki is 13.1 nM.

Consider `CCCCC(/C=C1/CC(CO)(COC(=O)c2ccccc2)OC1=O)CC` (racemic), for which the Ki was found to be 312 nM.

The compound `CC(CC(=O)OCC1(CO)C/C(=C/c2ccc(-c3ccc(C(F)(F)F)cc3)cc2)C(=O)O1)CC(C)(C)C` (racemic) gave a Ki of 49.7 nM.

`COc1ccc(C(=O)OCC2(CO)C/C(=C/c3ccccc3)C(=O)O2)cc1` (racemic) showed a Ki of 492 nM.

The compound `O=C1OC(CO)(COC(=O)c2ccc(C(F)(F)F)cc2)C/C1=C/c1ccc(C(F)(F)F)cc1` (racemic) returned a Ki of 72.4 nM.

For `CCCCC(CC)C(=O)OCC1(CO)C/C(=C/C2CCCCC2)C(=O)O1` (racemic), the Ki came to 30.2 nM.

`CCCCCC/C=C1/CC(CO)(COC(=O)c2c(C)cc(C)cc2C)OC1=O` (racemic): the affinity corresponds to a Ki of 41.4 nM.

The compound `O=C1OC(CO)(COC(=O)C(c2ccccc2)c2ccccc2)C/C1=C/c1ccc(Br)cc1` (racemic) came in with an inhibition constant (Ki) of 58.9 nM. The Ki values of the last two compounds are within 1.5-fold of each other.

The compound `CCCCC(CC)C(=O)OCC1(CO)C/C(=C\c2ccc(N(C)C)cc2)C(=O)O1` (racemic; form 1) yielded an inhibition constant Ki of 12.9 nM.

Compound `CC(C)C(=O)OCC1(CO)C/C(=C/c2ccc(Cl)c(F)c2)C(=O)O1` (racemic) yielded an inhibitory constant (Ki) of 87.6 nM. Compared with the last compound, the Ki is about 6.8-fold higher.

In turn, `CCCCC(CC)C(=O)OCC1(CO)C/C(=C/c2ccc(Br)cc2)C(=O)O1` (racemic) showed a Ki of 8.5 nM.

`Cc1ccc(C(=O)OCC2(CO)C/C(=C/c3ccc([N+](=O)[O-])cc3)C(=O)O2)cc1` (racemic) returned a Ki of 212 nM.

Consider `CCCCC(CC)C(=O)OCC1(CO)C/C(=C\c2ccc(Cl)cc2)C(=O)O1` (racemic; form 1), for which the Ki came to 12.7 nM.

`O=C1OC(CO)(COC(=O)C(c2ccccc2)c2ccccc2)C/C1=C/c1cc(C(F)(F)F)cc(C(F)(F)F)c1` (racemic) returned a Ki of 79.5 nM.

As for `CCCC(CCC)C(=O)OCC1(CO)C/C(=C\c2ccc(F)c(Cl)c2)C(=O)O1` (racemic; form 1), the affinity, expressed as Ki, was 2.45 nM.

As for `CCCCC(CC)C(=O)OCC1(CO)C/C(=C/c2ccc(C(F)(F)F)cc2)C(=O)O1` (racemic; form 2), the Ki came out at 13.1 nM.

The compound `CCCC(CCC)C(=O)OCC1(CO)C/C(=C\c2ccc(F)cc2)C(=O)O1` (racemic; form 2) had a Ki of 17.1 nM. The Ki values of the last two compounds are within 1.5-fold of each other.

Take `CCCCCCC(=O)OCC1(CO)C/C(=C/c2ccc(OC)cc2)C(=O)O1` (racemic): the Ki came out at 113 nM. Compared with the last compound, the Ki is about 6.6-fold higher.

`O=C1OC(CO)(COC(=O)C(c2ccccc2)c2ccccc2)C/C1=C/c1ccc(Cl)c(F)c1` (racemic) displayed a Ki of 90.7 nM.

In the case of `CCCC(CCC)C(=O)OCC1(CO)C/C(=C\c2ccc(F)c(Br)c2)C(=O)O1` (racemic; form 1), the affinity, expressed as Ki, was 8.1 nM.

Compound `CC(C)(C)C(=O)OCC1(CO)C/C(=C/c2ccccc2C(F)(F)F)C(=O)O1` (racemic) displayed a Ki of 54.5 nM.

On to `CCCCC(CC)C(=O)OCC1(CO)C/C(=C/c2ccc(C(F)(F)F)cc2)C(=O)O1` (racemic; form 1), for which the Ki stood at 15.5 nM. This Ki lies about 3.5-fold lower than the previous one.

In the case of `O=C1OC(CO)(COC(=O)C2CCCCC2)C/C1=C/c1ccc(C(F)(F)F)cc1` (racemic), affinity was put at a Ki of 31.9 nM.

Compound `CCCCCC/C=C1/CC(CO)(COC(=O)c2c(C(C)C)cc(C(C)C)cc2C(C)C)OC1=O` (racemic; form 2) returned a Ki of 126 nM.

Compound `O=C1OC(CO)(COC(=O)C(c2ccccc2)c2ccccc2)C/C1=C/c1ccc(Cl)cc1` (racemic) had a Ki of 73.4 nM.

`CCCCCC/C=C1/CC(CO)(COC(=O)C2CCCCC2)OC1=O` (racemic) registered a Ki of 28.9 nM.

Turning to `CCCCC(/C=C1/CC(CO)(COC(=O)c2ccc([N+](=O)[O-])cc2)OC1=O)CC` (racemic; form 2), the Ki came to 334 nM.

The compound `CC(C)C(=O)OCC1(CO)C/C(=C/c2ccc(-c3ccc(C(F)(F)F)cc3)cc2)C(=O)O1` (racemic) showed an inhibitory constant (Ki) of 34.8 nM.

Consider `CC(CC(=O)OCC1(CO)C/C(=C/c2cc(C(F)(F)F)cc(C(F)(F)F)c2)C(=O)O1)CC(C)(C)C` (racemic), for which the Ki was determined as 30.1 nM.

For the compound `CCCCC(CC)C(=O)OCC1(CO)C/C(=C/c2ccc(-c3ccc(C(F)(F)F)cc3)cc2)C(=O)O1` (racemic), the affinity, expressed as Ki, was 27.4 nM.

Take `CCCCC(/C=C1/CC(CO)(COC(=O)C2CCCCC2)OC1=O)CC` (racemic): the inhibition constant Ki is 123 nM.

Take `CCCCCC/C=C1/CC(CO)(COC(=O)C(CC)CCCC)OC1=O` (racemic): the Ki turned out to be 15.2 nM.

Compound `CC(CC(=O)OCC1(CO)C/C(=C/c2ccc(F)cc2)C(=O)O1)CC(C)(C)C` (racemic) yielded a Ki of 16.8 nM.

As to `CCCCC(/C=C1/CC(CO)(COC(=O)c2ccc(N(C)C)cc2)OC1=O)CC` (racemic; form 1), affinity was put at a Ki of 466 nM.

Take `CCCCCCC(=O)OCC1(CO)C/C(=C/C(CC)CCCC)C(=O)O1` (racemic): the affinity corresponds to a Ki of 74.5 nM.

For the compound `Cc1cc(C)c(C(=O)OCC2(CO)C/C(=C/c3ccc(C(F)(F)F)cc3)C(=O)O2)c(C)c1` (racemic), the Ki was 25.1 nM.

Compound `O=C1OC(CO)(COC(=O)C(c2ccccc2)c2ccccc2)C/C1=C/c1ccc(OC(F)(F)F)cc1` (racemic) showed a Ki of 97.6 nM.

Regarding `Cc1ccc(C(=O)OCC2(CO)C/C(=C/c3ccccc3)C(=O)O2)cc1` (racemic), the Ki is 138 nM.

Compound `COc1ccc(/C=C2/CC(CO)(COC(=O)c3ccccc3C)OC2=O)cc1` (racemic) gave a Ki of 173 nM.

The compound `Cc1ccccc1C(=O)OCC1(CO)C/C(=C/c2ccc(C(F)(F)F)cc2)C(=O)O1` (racemic) displayed a Ki of 47.8 nM.

The compound `O=C1OC(CO)(COC(=O)C(c2ccccc2)c2ccccc2)C/C1=C/c1ccc(F)c(Br)c1` (racemic) had a Ki of 37.9 nM. The Ki values of the last two compounds are within 1.5-fold of each other.

In turn, `COc1ccc(C(=O)OCC2(CO)C/C(=C\c3ccc(N(C)C)cc3)C(=O)O2)cc1` (racemic; form 2) gave a Ki of 890 nM.

In turn, `CCCC(CCC)C(=O)OCC1(CO)C/C(=C\c2ccc(F)c(Br)c2)C(=O)O1` (racemic; form 2) gave a Ki of 2.66 nM. This Ki lies about 330-fold lower than the previous one.

`O=C1OC(CO)(COC(=O)C2CCCCC2)C/C1=C/C1CCCCC1` (racemic) yielded a Ki of 89.4 nM.

`CC(C)(C)C(=O)OCC1(CO)C/C(=C/c2cccc(C(F)(F)F)c2)C(=O)O1` (racemic) returned a Ki of 28.1 nM. This Ki is about 3.2-fold lower than that of the compound before.

With `CCCCCCC(=O)OCC1(CO)C/C(=C/c2ccc([N+](=O)[O-])cc2)C(=O)O1` (racemic), the affinity, expressed as Ki, was 93.8 nM.

The compound `CC(C)(C)CC(=O)OCC1(CO)C/C(=C/c2ccc(Cl)cc2)C(=O)O1` (racemic) came in with a Ki of 26.5 nM.

In turn, `CCCCC(CC)C(=O)OCC1(CO)C/C(=C\c2ccc(Cl)c(F)c2)C(=O)O1` (racemic; form 2) returned a Ki of 4.89 nM. This Ki lies about 5.4-fold lower than the previous one.

Compound `CC(C)C(=O)OCC1(CO)C/C(=C/c2ccc(F)c(Br)c2)C(=O)O1` (racemic) registered a Ki of 60.6 nM.

`CN(C)c1ccc(/C=C2\CC(CO)(COC(=O)c3ccc([N+](=O)[O-])cc3)OC2=O)cc1` (racemic; form 2) displayed a Ki of 1230 nM. This Ki is about 20-fold higher than that of the compound before.

Regarding `CCCCC(/C=C1/CC(CO)(COC(=O)c2ccc(C)cc2)OC1=O)CC` (racemic), the affinity corresponds to a Ki of 171 nM. This Ki is about 7.2-fold lower than that of the compound before.

Regarding `CCCCC(CC)C(=O)OCC1(CO)C/C(=C/c2ccc(F)cc2)C(=O)O1` (racemic), the affinity corresponds to a Ki of 15.1 nM.

Consider `CCC(C(=O)OCC1(CO)C/C(=C/c2ccc(F)c(Cl)c2)C(=O)O1)c1ccccc1` (racemic), for which affinity was put at a Ki of 31.9 nM.

The compound `O=C1OC(CO)(COC(=O)c2ccc([N+](=O)[O-])cc2)C/C1=C/c1ccccc1` (racemic) had a Ki of 438 nM.

In the case of `O=C1OC(CO)(COC(=O)C(c2ccccc2)c2ccccc2)C/C1=C/c1ccc(F)cc1` (racemic), affinity was put at a Ki of 81.8 nM.

With `CC(C)(C)C(=O)OCC1(CO)C/C(=C/c2ccc(Cl)c(F)c2)C(=O)O1` (racemic), affinity was put at a Ki of 36.7 nM.

As to `O=C1OC(CO)(COC(=O)C(c2ccccc2)c2ccccc2)C/C1=C/c1cccc(C(F)(F)F)c1` (racemic), the Ki is 61.9 nM.

In turn, `CCCC(CCC)C(=O)OCC1(CO)C/C(=C\c2ccc(C(F)(F)F)cc2)C(=O)O1` (racemic; form 1) gave a Ki of 2.96 nM.

For the compound `CN(C)c1ccc(/C=C2/CC(CO)(COC(=O)C3CCCCC3)OC2=O)cc1` (racemic), the affinity, expressed as Ki, was 373 nM.

For `CC(CC(=O)OCC1(CO)C/C(=C/c2cccc(C(F)(F)F)c2)C(=O)O1)CC(C)(C)C` (racemic; form 2), the inhibitory constant (Ki) came to 41 nM.

In turn, `CC(C)C(=O)OCC1(CO)C/C(=C/c2ccccc2C(F)(F)F)C(=O)O1` (racemic; form 1) had a Ki of 310 nM.

For `CCC(C(=O)OCC1(CO)C/C(=C\c2ccc(-c3ccc(C(F)(F)F)cc3)cc2)C(=O)O1)c1ccccc1` (racemic; form 1), the Ki stood at 108 nM.

In turn, `CC(C)C(=O)OCC1(CO)C/C(=C/c2ccc(Cl)cc2)C(=O)O1` (racemic) gave an inhibitory constant (Ki) of 88.2 nM.

`CCCCC(/C=C1/CC(CO)(COC(=O)c2ccc(OC)cc2)OC1=O)CC` (racemic) gave a Ki of 234 nM.

Compound `O=C1OC(CO)(COC(=O)c2ccc(C(F)(F)F)cc2)C/C1=C/c1ccccc1` (racemic) yielded a Ki of 103 nM.
